Measured values reported in ChEMBL document CHEMBL1125386, “Small atrial natriuretic peptide analogues: design, synthesis, and structural requirements for guanylate cyclase activation” (J Med Chem, 1992).
Where a SMILES comes first, the peptide text is derived from it. Bridges are numbered along the chain shown (N, C = ends).

Columns and labels:
Oryctolagus cuniculus = species on record: Oryctolagus cuniculus; assay: In vitro vasorelaxant potency at dose 10 e -8 to 10 e-4 M using rabbit aortic rings precontracted with histamine; format: functional; conditions: Aorta
How it was run: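 Rabbit aortic rings (4–5 mm) in Krebs-Henseleit buffer, gassed 95:5 O2/CO2, pH 7.4, isometric tension, baseline 2 g held 2 h. Rings contracted with 3 μM histamine, then six cumulative half-log peptide increments over 90 min, range 10⁻⁸ to 10⁻⁴ M. Triplicate determinations.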

[1] = tested on: Atrial natriuretic peptide receptor 1 (Oryctolagus cuniculus); assay: Binding affinity for low-affinity site Atrial natriuretic peptide receptor 1 of rabbit adrenal membrane; conditions: Adrenal gland
[2] = Binding affinity towards low-affinity site of Atrial natriuretic peptide receptor 1 of rabbit adrenal membrane; format: tissue-based

KL [1] [nM] | Compound | also measured
– | CC[C@H](C)[C@@H]1NC(=O)[C@H](CCCN=C(N)N)NC(=O)[C@H](CC(=O)O)NC(=O)[C@H]([C@@H](C)CC)NC(=O)[C@H](CCCN=C(N)N)NC(=O)CNC(=O)CNC(=O)[C@H](Cc2ccccc2)NC(=O)[C@@H](N)CSSC[C@@H](C(=O)O)NC1=O (H-CFGGRIDRIC-OH; disulfide 1-10) | EC50 (Oryctolagus cuniculus): 3.8 µM
800 | CC[C@H](C)[C@@H]1NC(=O)[C@@H](CCCN=C(N)N)NC(=O)CNC(=O)CNC(=O)[C@@H](C2CCCCC2)NC(=O)[C@H](N)CSSC[C@H](C(N)=O)NC(=O)[C@@H](CCCN=C(N)N)NC(=O)[C@H](Cc2ccccc2)NC(=O)[C@@H](C)NC(=O)[C@H](CCCN=C(N)N)NC(=O)[C@@H](CC(=O)O)NC1=O | –
680 | CC(C)C[C@@H]1NC(=O)[C@@H](CCCN=C(N)N)NC(=O)CNC(=O)CNC(=O)[C@@H](Cc2ccccc2)NC(=O)[C@@H](C)NC(=O)[C@H](NC(=O)[C@H](CO)NC(=O)[C@@H](N)CO)CSSC[C@H](C(=O)N[C@H](Cc2ccccc2)C(=O)N[C@H](CCCN=C(N)N)C(=O)O)NC(=O)[C@@H](CC(C)C)NC(=O)[C@H](CCCN=C(N)N)NC(=O)[C@@H](CC(=O)O)NC1=O | –
– | CC[C@H](C)[C@@H]1NC(=O)[C@H](CCCN=C(N)N)NC(=O)CNC(=O)CNC(=O)[C@H](Cc2ccccc2)NC(=O)[C@@H](N)CSSC[C@@H](C(=O)N[C@@H](Cc2ccccc2)C(=O)N[C@@H](CCCN=C(N)N)C(=O)O)NC(=O)[C@H]([C@@H](C)CC)NC(=O)[C@H](CCCN=C(N)N)NC(=O)[C@H](CC(=O)O)NC1=O (H-CFGGRIDRICFR-OH; disulfide 1-10) | EC50 (Oryctolagus cuniculus): 4.9 µM
230 | CC[C@H](C)[C@@H]1NC(=O)[C@@H](CCCN=C(N)N)NC(=O)CNC(=O)CNC(=O)[C@@H](C2CCCCC2)NC(=O)[C@H](NC(=O)[C@H](N)CCCN=C(N)N)CSSC[C@H](C(N)=O)NC(=O)[C@@H](CCCN=C(N)N)NC(=O)[C@H](Cc2ccccc2)NC(=O)[C@@H](C)NC(=O)[C@H](CCCN=C(N)N)NC(=O)[C@@H](CC(=O)O)NC1=O | –
– | CC[C@H](C)[C@@H]1NC(=O)[C@H](CCCN=C(N)N)NC(=O)CNC(=O)CNC(=O)[C@H](Cc2ccccc2)NC(=O)CN(C)C(=O)[C@@H](NC(=O)[C@H](CO)NC(=O)[C@@H](N)CO)CSSC[C@@H](C(=O)N[C@@H](Cc2ccccc2)C(=O)N[C@@H](CCCN=C(N)N)C(=O)O)NC(=O)[C@H]([C@@H](C)CC)NC(=O)[C@H](CCCN=C(N)N)NC(=O)[C@H](CC(=O)O)NC1=O | EC50 (Oryctolagus cuniculus): > 1 µM
6500 | CC[C@H](C)[C@@H]1NC(=O)[C@@H](CCCN=C(N)N)NC(=O)CNC(=O)CNC(=O)[C@@H](C2CCCCC2)NC(=O)CCSSC[C@H](C(N)=O)NC(=O)[C@@H](CCCN=C(N)N)NC(=O)[C@@H](Cc2ccccc2)NC(=O)[C@@H]([C@@H](C)CC)NC(=O)[C@H](CCCN=C(N)N)NC(=O)[C@@H](CC(=O)O)NC1=O | –
160 | CC[C@H](C)[C@@H]1NC(=O)[C@@H](CCCN=C(N)N)NC(=O)CNC(=O)CNC(=O)[C@@H](C2CCCCC2)NC(=O)[C@H](NC(=O)[C@@H](CO)NC(=O)[C@H](N)CO)CSSC[C@H](C(=O)O)NC(=O)[C@@H](CCCN=C(N)N)NC(=O)[C@H](Cc2ccccc2)NC(=O)[C@@H]([C@@H](C)CC)NC(=O)[C@H](CCCN=C(N)N)NC(=O)[C@@H](CC(=O)O)NC1=O | –
680 | CC[C@H](C)[C@H]1NC(=O)[C@H](CCCN=C(N)N)NC(=O)[C@@H](CC(=O)O)NC(=O)[C@H](Cc2ccccc2)NC(=O)[C@@H](CCCN=C(N)N)NC(=O)CNC(=O)CNC(=O)[C@@H](C2CCCCC2)NC(=O)[C@H](NC(=O)[C@H](N)CCCN=C(N)N)CSSC[C@H](C(N)=O)NC(=O)[C@@H](CCCN=C(N)N)NC(=O)[C@H](Cc2ccccc2)NC1=O | –
– | CC[C@H](C)[C@@H]1NC(=O)[C@H](CCCN=C(N)N)NC(=O)CNC(=O)CNC(=O)[C@H](Cc2ccccc2)NC(=O)[C@@H](NC(=O)[C@H](CO)NC(=O)[C@@H](N)CO)CSSC[C@@H](C(=O)N[C@@H](CC(N)=O)C(=O)N[C@@H](CO)C(=O)O)NC(=O)[C@H]([C@@H](C)CC)NC(=O)[C@H](CCCN=C(N)N)NC(=O)[C@H](CC(=O)O)NC1=O (H-SSCFGGRIDRICNS-OH; disulfide 3-12) | EC50 (Oryctolagus cuniculus): > 10 µM
– | CC[C@H](C)[C@@H]1NC(=O)[C@H](CCCN=C(N)N)NC(=O)[C@H](CC(=O)O)NC(=O)[C@H]([C@@H](C)CC)NC(=O)[C@H](CCCN=C(N)N)NC(=O)CNC(=O)CNC(=O)[C@H](Cc2ccccc2)NC(=O)[C@@H](NC(=O)[C@H](CO)NC(=O)[C@@H](N)CO)CSSC[C@@H](C(=O)O)NC1=O (H-SSCFGGRIDRIC-OH; disulfide 3-12) | EC50 (Oryctolagus cuniculus): 5.2 µM
– | CC[C@H](C)[C@@H]1NC(=O)[C@@H](CCCN=C(N)N)NC(=O)CNC(=O)CNC(=O)[C@@H](Cc2ccccc2)NC(=O)CNC(=O)[C@H](NC(=O)[C@H](CO)NC(=O)[C@@H](N)CO)CSSC[C@H](C(=O)N[C@H](Cc2ccccc2)C(=O)NCC(=O)O)NC(=O)[C@@H]([C@@H](C)CC)NC(=O)[C@H](CCCN=C(N)N)NC(=O)[C@@H](CC(=O)O)NC1=O | KL [2]: 3100 nM
1900 | CC[C@H](C)[C@@H]1NC(=O)[C@@H](CCCN=C(N)N)NC(=O)CNC(=O)CNC(=O)[C@@H](C2CCCCC2)NC(=O)CCSSC[C@@H](C(N)=O)NC(=O)[C@@H](CCCN=C(N)N)NC(=O)[C@H](Cc2ccccc2)NC(=O)[C@@H]([C@@H](C)CC)NC(=O)[C@H](CCCN=C(N)N)NC(=O)[C@@H](CC(=O)O)NC1=O | –
96 | CC[C@H](C)[C@@H]1NC(=O)[C@@H](CCCN=C(N)N)NC(=O)CNC(=O)CNC(=O)[C@@H](C2CCCCC2)NC(=O)[C@H](NC(=O)[C@H](N)CCCN=C(N)N)CSSC[C@H](C(N)=O)NC(=O)[C@@H](CCCN=C(N)N)NC(=O)[C@H]2Cc3ccccc3CN2C(=O)[C@@H]([C@@H](C)CC)NC(=O)[C@H](CCCN=C(N)N)NC(=O)[C@@H](CC(=O)O)NC1=O | –
– | CC[C@H](C)[C@@H]1NC(=O)[C@H](CCCN=C(N)N)NC(=O)CNC(=O)CNC(=O)[C@H](Cc2ccccc2)NC(=O)CCNC(=O)[C@@H](NC(=O)[C@H](CO)NC(=O)[C@@H](N)CO)CSSC[C@@H](C(=O)N[C@@H](Cc2ccccc2)C(=O)N[C@@H](CCCN=C(N)N)C(=O)O)NC(=O)[C@H]([C@@H](C)CC)NC(=O)[C@H](CCCN=C(N)N)NC(=O)[C@H](CC(=O)O)NC1=O | EC50 (Oryctolagus cuniculus): 1.8 µM
260 | CC[C@H](C)[C@@H]1NC(=O)[C@@H](CCCN=C(N)N)NC(=O)CNC(=O)CNC(=O)[C@@H](C2CCCCC2)NC(=O)[C@H](NC(=O)[C@H](N)CCCN=C(N)N)CSSC[C@H](C(N)=O)NC(=O)[C@@H](CCCN=C(N)N)NC(=O)[C@H](Cc2ccccc2)NC(=O)[C@@H]([C@@H](C)CC)NC(=O)[C@H](CCCN=C(N)N)NC(=O)CNC1=O | –
58 | CC[C@H](C)[C@@H]1NC(=O)[C@H]2CCCCNC(=O)C[C@@H](NC1=O)C(=O)N[C@@H](CCCN=C(N)N)C(=O)N[C@H]([C@@H](C)CC)C(=O)N[C@@H](Cc1ccccc1)C(=O)N[C@H](CCCN=C(N)N)C(=O)N[C@@H](C(N)=O)CSSC[C@@H](NC(=O)[C@H](N)CCCN=C(N)N)C(=O)N[C@H](C1CCCCC1)C(=O)NCC(=O)NCC(=O)N2 | –
– | CC[C@H](C)[C@@H]1NC(=O)[C@@H](CCCN=C(N)N)NC(=O)CNC(=O)CNC(=O)[C@@H](C2CCCCC2)NC(=O)CCSSC[C@H](C(N)=O)NC(=O)[C@@H](CCCN=C(N)N)NC(=O)[C@H](Cc2ccccc2)NC(=O)[C@@H]([C@@H](C)CC)NC(=O)[C@H](CCCN=C(N)N)NC(=O)[C@@H](CC(=O)O)NC1=O | KL [2]: 300 nM
– | CC[C@H](C)[C@@H]1NC(=O)[C@@H](CCCN=C(N)N)NC(=O)Cc2cccc(c2)NC(=O)Cc2cccc(c2)NC(=O)[C@@H](Cc2ccccc2)NC(=O)C(C)NC(=O)[C@H](NC(=O)[C@H](CO)NC(=O)[C@@H](N)CO)CSSC[C@H](C(=O)N[C@H](Cc2ccccc2)C(=O)N[C@H](CCCN=C(N)N)C(=O)O)NC(=O)[C@@H]([C@@H](C)CC)NC(=O)[C@H](CCCN=C(N)N)NC(=O)[C@@H](CC(=O)O)NC1=O (stereo in doubt) | KL [2]: 810 nM
– | CC[C@H](C)[C@@H]1NC(=O)[C@H](CCCN=C(N)N)NC(=O)CNC(=O)CNC(=O)[C@H](Cc2ccccc2)NC(=O)[C@@H](CC2CCCCC2)NC(=O)[C@@H](NC(=O)[C@H](CO)NC(=O)[C@@H](N)CO)CSSC[C@@H](C(=O)N[C@@H](Cc2ccccc2)C(=O)N[C@@H](CCCN=C(N)N)C(=O)O)NC(=O)[C@H]([C@@H](C)CC)NC(=O)[C@H](CCCN=C(N)N)NC(=O)[C@H](CC(=O)O)NC1=O | EC50 (Oryctolagus cuniculus): 0.43 µM
380 | CC[C@H](C)[C@@H]1NC(=O)[C@@H](CCCN=C(N)N)NC(=O)CNC(=O)CNC(=O)[C@@H](C2CCCCC2)NC(=O)CCSSC[C@H](C(N)=O)NC(=O)[C@H](CCCN=C(N)N)NC(=O)[C@H](Cc2ccccc2)NC(=O)[C@@H]([C@@H](C)CC)NC(=O)[C@H](CCCN=C(N)N)NC(=O)[C@@H](CC(=O)O)NC1=O | –
– | CC[C@H](C)[C@@H]1NC(=O)[C@@H](CCCN=C(N)N)NC(=O)CNC(=O)CNC(=O)[C@@H](Cc2ccccc2)NC(=O)CNC(=O)[C@H](NC(=O)[C@H](CO)NC(=O)[C@@H](N)CO)CSSC[C@H](C(=O)N[C@@H](Cc2ccccc2)C(=O)N[C@H](CCCN=C(N)N)C(=O)O)NC(=O)[C@@H]([C@@H](C)CC)NC(=O)[C@H](CCCN=C(N)N)NC(=O)[C@@H](CC(=O)O)NC1=O | KL [2]: 780 nM
680 | CC[C@H](C)[C@@H]1NC(=O)[C@@H](CCCN=C(N)N)NC(=O)CNC(=O)CNC(=O)[C@@H](Cc2ccccc2)NC(=O)[C@H](NC(=O)[C@H](N)CCCN=C(N)N)CSSC[C@H](C(=O)O)NC(=O)[C@@H](CCCN=C(N)N)NC(=O)[C@H](Cc2ccccc2)NC(=O)[C@@H]([C@@H](C)CC)NC(=O)[C@H](CCCN=C(N)N)NC(=O)[C@@H](CC(C)C)NC1=O | –

Compound | KL [1] [nM] | also measured
CC[C@H](C)[C@@H]1NC(=O)[C@@H](CCCN=C(N)N)NC(=O)CNC(=O)CNC(=O)[C@@H](C2CCCCC2)NC(=O)[C@H](NC(=O)[C@H](N)CCCN=C(N)N)CSSC[C@H](C(N)=O)NC(=O)[C@@H](C)NC(=O)CNC(=O)[C@@H]([C@@H](C)CC)NC(=O)[C@H](CCCN=C(N)N)NC(=O)[C@@H](CC(=O)O)NC1=O | 1200 | –
